In BindingDB's records for doi:10.1021/jm960807v (University of Florence, 1997):

Target: T1, 3-oxo-5-alpha-steroid 4-dehydrogenase 2 (Homo sapiens, UniProt P31213)
T1 sequence (P31213 whole entry): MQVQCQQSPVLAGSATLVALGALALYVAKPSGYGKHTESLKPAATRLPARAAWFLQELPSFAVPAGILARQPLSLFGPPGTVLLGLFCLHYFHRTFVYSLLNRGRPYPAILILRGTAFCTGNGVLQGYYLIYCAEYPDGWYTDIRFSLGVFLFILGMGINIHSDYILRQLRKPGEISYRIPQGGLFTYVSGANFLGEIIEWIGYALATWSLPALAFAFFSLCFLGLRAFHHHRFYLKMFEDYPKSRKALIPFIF
Experiment: Inhibitory activity against 5-alpha Reductase-2 on human prostate homogenates from surgically derived benign hyperplastic tissue
Method in brief: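 Benign hyperplastic human prostate tissue, stored at -80 °C, was homogenized near 0 °C in 50 mM TRIS pH 7.4 with salts, nicotinamide and sucrose, spun at 200g, and the combined supernatants were used. Homogenate (0.1 mg protein) was incubated with 30 nM testosterone (9% [3H]) and 0.3 mM NADPH for 30 min at 37 °C, with the inhibitor added alongside the substrate. Inhibitor range was 10⁻¹⁰–10⁻⁵ M. DHT conversion was read by TLC and scintillation, in duplicate.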

IC50	Compound
> 100 µM	C[C@]12CCC3=C4C(=O)CCN=C4CCC3[C@@H]1CCC2=O (some centres not stated)
4.6 µM	C[C@]12CC=C3[C@@H](CCC4=CC(=O)CCN43)C1CCC2=O (some centres not stated)
